Source: ChEMBL document CHEMBL1143154, “Discovery of potent LPA2 (EDG4) antagonists as potential anticancer agents” (Bioorg Med Chem Lett, 2008)

What was measured:
[1] = target: T1, Lysophosphatidic acid receptor 2 (Homo sapiens, UniProt Q9HBW0); assay: Antagonist activity at LPA2 expressed in RH7777 cells with Gi4-protein and aequorin by calcium mobilization assay; type: functional, cell-based
In short: (§1)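 Rat hepatoma RH7777 cells transiently transfected with aequorin, chimeric Gi4-protein and the LPA receptor subtype (LPA1, LPA2 or LPA3). Inhibition of LPA-induced receptor activation read as Ca2+ flux by flash luminescence in 384-well format; IC50 in μM, n = 2.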

[2] = target: Lysophosphatidic acid receptor 1 (Homo sapiens, UniProt Q92633); assay: Antagonist activity at LPA1 expressed in RH7777 cells with Gi4-protein and aequorin by calcium mobilization assay; type: functional, cell-based; in short: as §1
Chain of Lysophosphatidic acid receptor 1 (Q92633 whole entry): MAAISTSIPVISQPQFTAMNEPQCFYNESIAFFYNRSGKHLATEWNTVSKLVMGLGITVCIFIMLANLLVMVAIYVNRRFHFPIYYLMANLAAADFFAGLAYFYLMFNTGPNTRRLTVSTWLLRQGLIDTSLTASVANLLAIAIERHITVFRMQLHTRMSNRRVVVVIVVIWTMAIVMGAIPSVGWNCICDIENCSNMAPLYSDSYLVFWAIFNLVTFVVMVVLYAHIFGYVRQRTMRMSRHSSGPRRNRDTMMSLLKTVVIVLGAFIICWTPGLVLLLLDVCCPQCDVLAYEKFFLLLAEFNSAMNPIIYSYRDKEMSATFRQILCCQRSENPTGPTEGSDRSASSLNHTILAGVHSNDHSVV

[3] = target: T2, Lysophosphatidic acid receptor 3 (Homo sapiens, UniProt Q9UBY5); assay: Antagonist activity at LPA3 expressed in RH7777 cells with Gi4-protein and aequorin by calcium mobilization assay; type: functional, cell-based; in short: as §1
T2 sequence (Q9UBY5 whole entry): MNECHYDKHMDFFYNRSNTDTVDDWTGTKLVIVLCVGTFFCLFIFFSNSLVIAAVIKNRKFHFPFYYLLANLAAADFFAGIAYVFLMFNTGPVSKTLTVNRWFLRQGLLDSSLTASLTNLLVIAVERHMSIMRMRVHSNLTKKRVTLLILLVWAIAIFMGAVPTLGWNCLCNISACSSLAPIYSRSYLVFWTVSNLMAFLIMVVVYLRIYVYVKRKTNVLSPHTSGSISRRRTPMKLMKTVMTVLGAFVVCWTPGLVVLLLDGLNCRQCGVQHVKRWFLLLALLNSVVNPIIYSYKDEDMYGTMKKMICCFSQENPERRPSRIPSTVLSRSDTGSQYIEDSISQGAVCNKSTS

[4] = target: T1, Lysophosphatidic acid receptor 2; assay: Inhibition of LPA2-mediated Erk activation in human HCT116 assessed as inhibition of LPA-induced erk phosphorylation
In short: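 HCT-116 cells at 90% confluence serum-starved 2 h, preincubated with compound at various concentrations 1 h at 37 °C, then stimulated with LPA 3 μM (HGF 30 ng/ml as counter-stimulus) for 12 min at 37 °C. Cells fixed, permeabilized, blocked 2 h; in-cell Western detection of p-Erk and total Erk simultaneously, p-Erk normalized to total Erk per well.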

HCT-116 = assay: Inhibition of LPA-induced proliferation of human HCT116 cells after 24 hrs; type: functional, cell-based
In short: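 HCT-116 cells at 5000 cells/well in serum-free DMEM with 0.11% BSA. Test compound added at various concentrations, then LPA at a final 3 μM (HGF at a final 30 ng/ml as comparison stimulus). After 24 h incubation, viable cells measured by CellTiter-Glo luminescence.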

[5] = target: T1, Lysophosphatidic acid receptor 2; assay: Antagonist activity at LPA2 assessed as inhibition of LPA-induced Ca2+ flux; type: functional; in short: as §1

T1 sequence (Q9HBW0 whole entry): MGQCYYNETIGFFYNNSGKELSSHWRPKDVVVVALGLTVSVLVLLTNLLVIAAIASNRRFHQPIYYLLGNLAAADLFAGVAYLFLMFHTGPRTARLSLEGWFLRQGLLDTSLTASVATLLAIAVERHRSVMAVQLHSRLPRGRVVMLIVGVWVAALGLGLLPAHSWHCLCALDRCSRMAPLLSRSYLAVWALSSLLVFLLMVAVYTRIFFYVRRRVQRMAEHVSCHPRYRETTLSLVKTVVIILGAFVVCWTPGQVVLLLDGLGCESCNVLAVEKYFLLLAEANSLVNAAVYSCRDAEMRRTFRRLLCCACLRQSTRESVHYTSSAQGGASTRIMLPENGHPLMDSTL

Compound | IC50 [1] [nM] | also measured
COc1cc(OC)cc(C(=O)N(CCCc2ccccc2)Cc2ccc(Oc3ccccc3C(=O)O)cc2)c1 | > 50000 | IC50 [2]: > 50000 nM; IC50 [3]: 40 nM
Cc1noc(-c2ccccc2)c1NC(=O)OC(C)c1ccccc1 (stereo not drawn) | > 50000 | IC50 [2]: 50 nM; IC50 [3]: 12000 nM
Cc1csc2c(N[C@@H](C)CN3CCN(S(=O)(=O)c4ccc(Cl)c(Cl)c4)CC3)ncnc12 | 17 | IC50 [2]: > 50000 nM; Activity [4]: Dose-dependent effect; Activity (HCT-116): Dose-dependent effect; IC50 [3]: > 50000 nM
Cc1ccc(S(=O)(=O)N2CCN(C[C@H](C)Nc3ncnc4c(C)csc34)CC2)cc1 | 170 | –
COc1ccccc1N1CCN(CC(C)(C)Nc2nc(C(F)(F)F)nc3ccccc23)CC1 | > 30000 | –
Cc1csc2c(N[C@@H](C)CN3CCN(S(=O)(=O)Cc4ccccc4)CC3)ncnc12 | 1860 | –
CC(CN1CCN(c2ccc(F)cc2)CC1)Nc1nc(C2CC2)nc2ccccc12 (stereo not drawn) | – | IC50 [5]: 1700 nM
COc1ccccc1N1CCN(C[C@@H](C)Nc2nc(C(F)(F)F)nc3ccccc23)CC1 | > 30000 | –
CC[C@@H](CN1CCN(c2ccccc2OC)CC1)Nc1nc(C(F)(F)F)nc2ccccc12 | > 30000 | –
COc1ccccc1N1CCN(C[C@H](C)Nc2nc(C(F)(F)F)nc3ccccc23)CC1 | 1300 | –
Cc1ccccc1N1CCN(C[C@H](C)Nc2ncnc3c(C)csc23)CC1 | 260 | IC50 [2]: > 50000 nM; IC50 [3]: > 50000 nM
Cc1ccccc1S(=O)(=O)N1CCN(C[C@H](C)Nc2ncnc3c(C)csc23)CC1 | 730 | –
COc1ccccc1N1CCN(C[C@H](C)Nc2nc(C3CC3)nc3ccccc23)CC1 | 3200 | –
COc1ccccc1N1CCN(CCNc2nc(C(F)(F)F)nc3ccccc23)CC1 | > 30000 | –
Cc1csc2c(N[C@@H](C)CN3CCN(S(=O)(=O)c4cccc(Cl)c4)CC3)ncnc12 | 35 | –
Cc1ccccc1N1CCN(C[C@H](C)Nc2nc(C(F)(F)F)nc3ccccc23)CC1 | 730 | –
CCCCS(=O)(=O)N1CCN(C[C@H](C)Nc2ncnc3c(C)csc23)CC1 | 6610 | –
Cc1cccc(S(=O)(=O)N2CCN(C[C@H](C)Nc3ncnc4c(C)csc34)CC2)c1 | 310 | –
